A short description of data set [1]: Inhibition of beta lactamase OXA-48 in Klebsiella pneumoniae assessed as decrease in enzyme activity using nitrocefin as chromogenic substrate incubated for 60 mins by absorbance plate reader analysis.
Data set [2] relates to Escherichia coli. Kind of data set: Inhibition of beta-lactamase activity in Escherichia coli ARC3627 assessed as MIC for cefpodoxime antibacterial activity at 4 ug/ml by CLSI based broth dilution method (Rvb >64 ug/ml). The note with it: dose 4.0 µg/ml. (In general: Broth dilution looks for growth in wells or tubes with falling amounts of substance.)
Data set [3] is described as follows: Inhibition of beta lactamase AmpC in Pseudomonas aeruginosa assessed as decrease in enzyme activity using nitrocefin as chromogenic substrate incubated for 60 mins by […] plate reader analysis.
The nature of data set [4]: Inhibition of beta lactamase AmpC in Pseudomonas aeruginosa assessed as decrease in enzyme activity using nitrocefin as chromogenic substrate incubated for 10 mins by […] plate reader analysis.
A short description of data set [5]: Inhibition of beta lactamase TEM-1 in Escherichia coli assessed as decrease in enzyme activity using nitrocefin as chromogenic substrate incubated for 60 mins by […] plate reader analysis.
The subject of data set [6] is Klebsiella pneumoniae. Kind of data set: Antibacterial activity against Klebsiella pneumoniae ARC561 assessed as reduction in bacterial growth by CLSI based broth dilution method. Format: functional. In a few lines: (§1)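 Broth microdilution in CAMHB following CLSI.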
Data set [7] has as its system Escherichia coli. Kind of data set: Antibacterial activity against Escherichia coli ARC3627 assessed as reduction in bacterial growth by CLSI based broth dilution method. It counts as functional. The essentials: as §1
Data set [8] concerns Klebsiella pneumoniae. Kind of data set: Inhibition of beta-lactamase activity in Klebsiella pneumoniae ARC561 assessed as MIC for cefpodoxime antibacterial activity at 4 ug/ml by CLSI based broth dilution method (reference value: 32 ug/ml). The note with it: dose 4.0 µg/ml.
The nature of data set [9]: Inhibition of beta lactamase OXA-48 in Klebsiella pneumoniae assessed as decrease in enzyme activity using nitrocefin as chromogenic substrate incubated for 10 mins by […] plate reader analysis.
Data set [10] can be described thus: Inhibition of beta lactamase TEM-1 in Escherichia coli assessed as decrease in enzyme activity using nitrocefin as chromogenic substrate incubated for 10 mins by […] plate reader analysis.
Data set [11] can be described thus: Oral bioavailability in Sprague-Dawley rat at 10 mg/kg by LC/MS/MS analysis. To be noted: in vivo. It counts as ADME, organism-based. The essentials:
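Jugular vein-cannulated male Sprague Dawley rats (180–200 g, n = 3/route). Intravenous arm: active acid at 10 mg/kg in 0.9% saline, plasma sampled 0.08–8 h. Oral arm: prodrug at a dose equivalent to 10 mg/kg acid in 25:75 PEG 400/WFI, plasma sampled 0.25–24 h. Levels by LC/MS/MS; F = (AUCpo/AUCiv) × 100.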

Consider 22 molecules from ChEMBL document CHEMBL4765376, “Discovery of an Orally Available Diazabicyclooctane Inhibitor (ETX0282) of Class A, C, and D Serine β-Lactamases” (J Med Chem, 2020).

Converted amounts (≈) assume the structure as drawn. The source made the active and inactive calls. The calls are words filed in the database; no cut-off is given here.

One may read the IC50 as the concentration that gives 50% inhibition. As to `CC1=C[C@@H](C(N)=O)N2C[C@@H]1N(OCC(=O)O)C2=O`, the IC50 in data set [1] was 530 nM; in data set [3], 4600 nM; in data set [4], 14000 nM; in data set [5], 150 nM; in data set [9], 66 nM; in data set [10], 340 nM. In addition, the MIC is less than 0.06 µg/mL in [2], 32 µg/mL (≈ 125 µM) in [6], 2 µg/mL (≈ 7.84 µM) in data set [7] and 0.125 µg/mL (≈ 0.49 µM) in [8].
The bioavailability is dose-corrected exposure relative to a reference, in per cent. In [11], `CCOC(=O)[C@@H](F)ON1C(=O)N2C[C@H]1C=C(C)[C@H]2C(N)=O` gave a bioavailability of 45%.
Turning to `CCOC(=O)[C@H](F)ON1C(=O)N2C[C@H]1C(C)=C[C@H]2C(N)=O` (racemic), the bioavailability in data set [11] turned out to be 71%.
On to `CC1=C[C@@H]2CN(C(=O)N2OC(F)(F)C(=O)O)[C@@H]1C(N)=O`, for which the IC50 in data set [1] came to 14 nM; in data set [3], 12 nM; in data set [4], 50 nM; in data set [5], 1.5 nM; in data set [9], 75 nM; in data set [10], 1.2 nM. The MIC entry in data set [2], in [6], in data set [7] and in [8] was “inactive” throughout.
`CCOC(=O)[C@@H](F)ON1C(=O)N2C[C@H]1C(C)=C[C@H]2C(N)=O`: in data set [11], the bioavailability worked out at 75%.
Take `NC(=O)[C@@H]1C(C2CC2)=C[C@@H]2CN1C(=O)N2OC(F)C(=O)O` (single isomer, unassigned): the IC50 was 5.2 nM in [1]; 95 nM in data set [3]; 290 nM in [4]; 24 nM in [5]; 17 nM in data set [9]; 18 nM in data set [10]. Besides, the MIC was 2 µg/mL (≈ 6.68 µM) in data set [2], more than 32 µg/mL in data set [6], 32 µg/mL (≈ 107 µM) in data set [7] and 2 µg/mL (≈ 6.68 µM) in data set [8].
As to `NC(=O)[C@@H]1CC[C@@H]2CN1C(=O)N2OS(=O)(=O)O` [AVIBACTAM], the MIC in [2] is 0.5 µg/mL (≈ 1.89 µM); in data set [6], more than 32 µg/mL; in data set [7], 32 µg/mL (≈ 121 µM); in data set [8], 1 µg/mL (≈ 3.77 µM).
As to `CC1=C[C@@H]2CN(C(=O)N2O[C@@H](F)C(=O)O)[C@@H]1c1nnc(C(N)=O)o1`, the IC50 was determined as 7.3 nM in [1]; 180 nM in data set [3]; 360 nM in [4]; 24 nM in data set [5]; 26 nM in [9]; 17 nM in [10]. Besides, the MIC in [2] is 2 µg/mL (≈ 5.86 µM); in data set [6], more than 32 µg/mL; in [7], 16 µg/mL (≈ 46.9 µM); in data set [8] it was 2 µg/mL (≈ 5.86 µM).
In data set [11], `CC1=C[C@@H](C(N)=O)N2C[C@@H]1N(O[C@@H](F)C(=O)OC(C)C)C2=O` had a bioavailability of 84%.
As for `CC1=C[C@@H]2CN(C(=O)N2OC(C)(F)C(=O)O)[C@@H]1C(N)=O` (stereo not given in full), the concentration for half-maximal inhibition (IC50) in data set [1] stood at 22000 nM; in data set [3], 400 nM; in data set [4], 1400 nM; in [5], 230 nM; in data set [9] it was 89000 nM; in data set [10], 680 nM. Further, the MIC is 2 µg/mL (≈ 6.96 µM) in data set [2], more than 32 µg/mL in [6], more than 32 µg/mL in [7] and 2 µg/mL (≈ 6.96 µM) in data set [8].
As for `CC1=C[C@@H]2CN(C(=O)N2O[C@@H](F)C(=O)O)[C@@H]1C(N)=O`, the 50% inhibitory concentration (IC50) in data set [1] stood at 15 nM; in data set [3], 71 nM; in data set [4], 180 nM; in data set [5], 19 nM; in data set [9] it was 63 nM; in data set [10], 13 nM. Also, the MIC in [2] was 1 µg/mL (≈ 3.66 µM); in data set [6], more than 32 µg/mL; in [7], 8 µg/mL (≈ 29.3 µM); in [8] it was 2 µg/mL (≈ 7.32 µM).
As to `CC1=C[C@@H]2CN(C(=O)N2O[C@@H](F)C(=O)O)[C@@H]1C(=O)NCCNS(N)(=O)=O`, the concentration for half-maximal inhibition (IC50) stood at 420 nM in data set [1]; 14 nM in data set [3]; 53 nM in data set [4]; 83 nM in [5]; 2000 nM in data set [9]; 55 nM in data set [10]. Besides, the MIC in data set [2] was less than 0.06 µg/mL; in data set [6] it was more than 32 µg/mL; in [7] it was 2 µg/mL (≈ 5.06 µM); in [8] it was 0.125 µg/mL (≈ 0.316 µM).
On to `CC1=C[C@@H](C(N)=O)N2C[C@@H]1N(O[C@H](F)C(=O)O)C2=O`, for which the IC50 came to 70 nM in data set [1]; 140 nM in data set [3]; 450 nM in data set [4]; 3.2 nM in data set [5]; 370 nM in [9]; 2.3 nM in [10]. The MIC is less than 0.06 µg/mL in data set [2] and 0.25 µg/mL (≈ 0.915 µM) in [8].
Consider `CC1=C[C@@H]2CN(C(=O)N2OCC(=O)O)[C@@H]1C(N)=O`, for which the IC50 in data set [1] stood at 51 nM; in [3], 1200 nM; in [4], 4100 nM; in data set [5], 430 nM; in [9], 150 nM; in [10], 1500 nM. Moreover, the MIC in data set [2] is 4 µg/mL (≈ 15.7 µM); in data set [6] it was more than 32 µg/mL; in data set [7], 32 µg/mL (≈ 125 µM); in data set [8] it was 2 µg/mL (≈ 7.84 µM).
Regarding `CC1=C[C@@H]2CN(C(=O)N2O[C@@H](F)C(=O)O)[C@@H]1C(=O)NCCS(N)(=O)=O`, the concentration for half-maximal inhibition (IC50) in [1] is 410 nM; in data set [3], 4.1 nM; in data set [4], 22 nM; in data set [5], 57 nM; in data set [9] it was 2200 nM; in data set [10] it was 48 nM. Further, the MIC in [2] was less than 0.06 µg/mL; in data set [6], more than 32 µg/mL; in [7], 4 µg/mL (≈ 10.5 µM); in data set [8], 1 µg/mL (≈ 2.63 µM).
The molecule `CC1=C[C@@H]2CN(C(=O)N2O[C@H](F)C(=O)OC(C)C)[C@@H]1C(N)=O` registered a bioavailability in data set [11] of 38%.
Regarding `CC1=C[C@@H]2CN(C(=O)N2O[C@H](F)C(=O)O)[C@@H]1C(N)=O`, the IC50 in [1] was determined as 15 nM; in data set [3], 11 nM; in data set [4], 41 nM; in data set [5], 1.4 nM; in data set [9], 71 nM; in data set [10], 0.73 nM. The MIC in data set [2] stood at 0.06 µg/mL (≈ 0.22 µM); in data set [6], 32 µg/mL (≈ 117 µM); in [7] it was 2 µg/mL (≈ 7.32 µM); in data set [8], 0.25 µg/mL (≈ 0.915 µM).
`CC1=C[C@@H](C(N)=O)N2C[C@@H]1N(O[C@@H](F)C(=O)O)C2=O` (racemic): the IC50 in data set [1] was determined as 19 nM; in data set [3], 300 nM; in data set [4] it was 1300 nM; in data set [5] it was 26 nM; in [9], 67 nM; in data set [10], 20 nM. For the same molecule, the MIC in data set [2] was less than 0.06 µg/mL; in data set [6] it was more than 32 µg/mL; in [8] it was 0.06 µg/mL (≈ 0.22 µM).
On to `CC1=C[C@@H]2CN(C(=O)N2OS(=O)(=O)O)[C@@H]1C(N)=O`, for which the IC50 was 5 nM in data set [1], 5.8 nM in data set [3], 8 nM in [4] and 24 nM in data set [9]. Besides, the MIC in [2] is less than 0.06 µg/mL; in [6], 8 µg/mL (≈ 28.9 µM); in data set [7], 0.25 µg/mL (≈ 0.902 µM); in [8], less than 0.06 µg/mL.
With `CC1=C[C@@H]2CN(C(=O)N2O[C@H](F)C(=O)OC(C)OC(=O)OC(C)C)[C@@H]1C(N)=O` (stereo not given in full), in data set [11], the bioavailability is 11%.
As for `CC1=C[C@@H]2CN(C(=O)N2O[C@@H](F)C(=O)O)[C@@H]1C(=O)NC1COC1`, the 50% inhibitory concentration (IC50) was determined as 12 nM in data set [1]; 54 nM in [3]; 260 nM in [4]; 660 nM in data set [5]; 55 nM in data set [9]; 440 nM in data set [10]. Further, the MIC was more than 32 µg/mL in [2], more than 32 µg/mL in data set [6], 16 µg/mL (≈ 48.6 µM) in data set [7] and 4 µg/mL (≈ 12.1 µM) in data set [8].
For `CC1=C[C@@H]2CN(C(=O)N2O[C@@H](F)C(=O)O)[C@@H]1C(=O)NOCC1CC1`, the 50% inhibitory concentration (IC50) in data set [1] came out at 87 nM; in data set [3], 130 nM; in [4], 700 nM; in [5] it was 26 nM; in [9], 400 nM; in data set [10], 18 nM. Moreover, the MIC in [2] is 16 µg/mL (≈ 46.6 µM); in [6], more than 32 µg/mL; in data set [7], more than 32 µg/mL; in data set [8], 4 µg/mL (≈ 11.7 µM).
